Data on twelve molecules can be found in ChEMBL document CHEMBL1130234 (J Med Chem, 1997).

The target in series [1] is T1, Arachidonate 5-lipoxygenase (Bos taurus, UniProt Q9BEG3).
T1 sequence (Q9BEG3 whole entry): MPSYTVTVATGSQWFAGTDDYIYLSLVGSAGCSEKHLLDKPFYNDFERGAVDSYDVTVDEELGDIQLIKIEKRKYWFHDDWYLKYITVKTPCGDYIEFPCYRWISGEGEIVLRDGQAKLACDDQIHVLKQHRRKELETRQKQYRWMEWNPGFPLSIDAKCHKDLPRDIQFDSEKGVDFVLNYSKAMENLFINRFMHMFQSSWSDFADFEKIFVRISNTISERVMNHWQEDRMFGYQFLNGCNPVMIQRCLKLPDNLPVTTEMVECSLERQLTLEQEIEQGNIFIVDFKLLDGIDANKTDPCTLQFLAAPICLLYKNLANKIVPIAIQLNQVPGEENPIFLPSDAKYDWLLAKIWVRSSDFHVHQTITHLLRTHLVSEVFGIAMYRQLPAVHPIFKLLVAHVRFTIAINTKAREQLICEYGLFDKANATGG
Description: 5-LO inhibitory activity was determined by inhibition of LTB4 biosynthesis in bovine polymorphonuclear leukocytes (PMNL). In kind it is functional, cell-based. An outline of the steps: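 LTB4 biosynthesis measured in bovine polymorphonuclear leukocytes, with NDGA as the standard inhibitor; N = 3 or more, significance versus control at P < 0.01.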

Series [2] has as its system HaCaT. Description: Antiproliferative (inhibition of cell growth) activity against HaCaT cells (human keratinocyte line). The class given is functional, cell-based. An outline of the steps:
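HaCaT human keratinocytes treated for 48 h. Proliferation assessed by directly counting dispersed cells under a phase-contrast microscope; N = 3, significance versus control at P < 0.01.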

Series [3] in a line: Partition coefficient (logP). The class given is physicochemical. The conditions noted are these: octanol/water.
Series [4] has as its system HaCaT. Description: Cytotoxic activity (2 uM) was measured by the amount of LDH (mU) release in HaCaT cells. The class given is functional, Homo sapiens. Put shortly: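 HaCaT cells exposed to test compound at 2 μM; LDH activity (mU) released into the culture medium measured and compared with vehicle control; N = 3.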
Series [5] can be described thus: Antioxidant potential was assessed from reducing activity against 2,2,di-phenyl-1-picrylhydrazyl.

For orientation: IC50 means the point on the concentration scale where inhibition reaches its midpoint. The low end stands for greater potency in that assay, the high end for weaker potency in that assay. In general, logP refers to a log measure of how a compound divides between an organic and an aqueous phase. Higher therefore signals a more lipophilic compound. For `Cc1ccc2c(c1O)C(=O)c1c(O)cccc1C2`, the values for the half-maximal inhibitory concentration (IC50) in series [1] and in series [2] were over 30 µM and 1.5 µM, respectively. The molecule also registered a logP in series [3] of 4.99. In series [4], this molecule returned an LDH of 126 mU. For the same molecule, the kDPPH in series [5] was 17.2 M⁻¹ s⁻¹.
On the same counts, the results for `CC(=O)Oc1cccc2c1C(=O)c1c(cccc1OC(C)=O)C2` are 9 µM, 0.7 µM, 2.4, 314 mU and 3.6 M⁻¹ s⁻¹.
On the same counts, the results for `O=C1c2c(O)cccc2C(C2c3cccc(O)c3C(=O)c3c(O)cccc32)c2cccc(O)c21` are over 30 µM, 0.6 µM, 5.01, 263 mU and under 1 M⁻¹ s⁻¹.
In the same order, the values of `O=C1c2c(O)cccc2C(Cc2ccccc2)c2cccc(O)c21` are over 30 µM, over 5 µM, 4.5, 135 mU and under 2 M⁻¹ s⁻¹.
For `CC(=O)Oc1cccc2c1C(=O)c1c(O)cccc1C2`, the IC50 in series [1] turned out to be 6 µM; in series [2], 0.8 µM. In series [3], this molecule registered a lipophilicity (logP) of 3.25. In addition, the LDH in series [4] turned out to be 243 mU. The kDPPH in series [5] is 16.1 M⁻¹ s⁻¹.
In the same order, the values of `Cc1cc(O)c2c(=O)c3c(O)cc(O)c4c5c(O)cc(O)c6c(=O)c7c(O)cc(C)c8c1c2c(c34)c(c78)c65` [HYPERICIN] are over 30 µM, 1.7 µM, 5.02, 159 mU and 3.66 M⁻¹ s⁻¹.
Consider `CCCCC(=O)C1c2cccc(O)c2C(=O)c2c(O)cccc21`, for which the half-inhibitory concentration (IC50) was over 30 µM in series [1] and 4.4 µM in series [2]. The molecule further registered a logP in series [3] of 4.12. Also, in series [4], the LDH was found to be 214 mU. The kDPPH in series [5] is 7 M⁻¹ s⁻¹.
Regarding `N=C1c2c(O)cccc2Cc2cccc(O)c21`, the figures for the IC50 in series [1] and in series [2] were over 30 µM and 0.5 µM, respectively. For the same molecule, the log partition coefficient (logP) in series [3] was 4.72. In series [4], this molecule registered an LDH of 137 mU. Further, the kDPPH in series [5] was found to be 2.7 M⁻¹ s⁻¹.
On the same counts, the results for `CC(=O)C1c2cccc(O)c2C(=O)c2c(O)cccc21` are 18 µM, 2.6 µM, 3.49, 317 mU and 17.6 M⁻¹ s⁻¹.
In the same order, the values of `O=C1c2ccccc2Cc2c1ccc(O)c2O` are 4 µM, over 5 µM, 3.81, 144 mU and over 100 M⁻¹ s⁻¹.
With `O=C1c2ccccc2Cc2ccccc21` [ANTHRONE], the half-inhibitory concentration (IC50) in series [1] is 2 µM; in series [2], over 5 µM. This molecule also registered a logP in series [3] of 3.46. This molecule also showed an LDH in series [4] of 165 mU. The molecule further showed a kDPPH in series [5] of under 2 M⁻¹ s⁻¹.
As for `COc1cccc2c1Cc1c(OC)cccc1C2=O`, the IC50 in series [1] was 8 µM; in series [2] it was over 5 µM. In series [3], this molecule showed a logP of 3.68. Also, in series [4], the LDH was found to be 137 mU. Moreover, in series [5], the kDPPH is under 2 M⁻¹ s⁻¹.
